One data set deals with Lupinus albus. As to the kind of experiment: Phytotoxicity against Lupinus albus assessed as area of lesions at 1 mg/ml at 20 degC for 4 days. The settings on record: in vivo, 96 h. Type of data set: organism-based. The method, boiled down: (§1)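 Whole plants grown one per pot in 1:1 sand/peat at 20 °C, 12 h light/dark, until about seven leaves. One leaflet detached, placed abaxial side up on 0.4% water agar, epidermis cut (three cuts over 3 mm2). A 20 μL drop of metabolite (5% MeOH in water) applied over cuts, kept at 20 °C, 12 h photoperiod. 3–4 replicates, randomized; 5% MeOH control; lesion area in mm2.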

The test system of the next data set is Phaseolus vulgaris. As to the kind of experiment: Phytotoxicity against Phaseolus vulgaris assessed as area of lesions at 1 mg/ml at 20 degC for 4 days. The settings on record: in vivo, 96 h. It is filed as organism-based. The gist of the method:
as §1

The test system of a further data set is Vicia faba. As to the kind of experiment: Phytotoxicity against Vicia faba assessed as area of lesions at 1 mg/ml at 20 degC for 4 days. It is filed as organism-based. Particulars: in vivo, 96 h. The gist of the method:
as §1

The next data set has as its system Cicer arietinum. As to the kind of experiment: Phytotoxicity against Cicer arietinum assessed as area of lesions at 1 mg/ml at 20 degC for 4 days. Particulars: in vivo, 96 h. Type of data set: organism-based. The gist of the method: as §1
In another data set the test system is Lens culinaris. As to the kind of experiment: Phytotoxicity against Lens culinaris assessed as area of lesions at 1 mg/ml at 20 degC for 4 days. Type of data set: organism-based. Particulars: in vivo, 96 h. The gist of the method: as §1
A further data set deals with Sonchus arvensis. As to the kind of experiment: Phytotoxicity against Sonchus arvensis (field sow-thistle) assessed as area of lesions at 1 mg/ml at 20 degC for 4 days. It is filed as functional. The method, boiled down:
as §1

A further data set concerns Lathyrus sativus. As to the kind of experiment: Phytotoxicity against Lathyrus sativus assessed as area of lesions at 1 mg/ml at 20 degC for 4 days. Type of data set: organism-based. Particulars: in vivo, 96 h. The gist of the method: as §1
The subject of another data set is Chenopodium album. As to the kind of experiment: Phytotoxicity against Chenopodium album assessed as area of lesions at 1 mg/ml at 20 degC for 4 days. Type of data set: functional. The method, boiled down: as §1
The subject of a further data set is Pisum sativum. As to the kind of experiment: Phytotoxicity against Pisum sativum (pea)assessed as area of lesions at 1 mg/ml at 20 degC for 4 days. It is filed as organism-based. The settings on record: lathyrus oleraceus, in vivo, 96 h. The method, boiled down: as §1
In the next data set the test system is Medicago truncatula. As to the kind of experiment: Phytotoxicity against Medicago truncatula assessed as area of lesions at 1 mg/ml at 20 degC for 4 days. The settings on record: in vivo, 96 h. It is filed as organism-based. The gist of the method: as §1
A further data set deals with Cirsium arvense. As to the kind of experiment: Phytotoxicity against Cirsium arvense (Canada thistle) assessed as area of lesions at 1 mg/ml at 20 degC for 4 days. Type of data set: functional. The method, boiled down: as §1
For a further data set, the system named is Pisum fulvum. As to the kind of experiment: Phytotoxicity against Pisum fulvum assessed as area of lesions at 1 mg/ml at 20 degC for 4 days. It is filed as organism-based. The settings on record: lathyrus fulvus, in vivo, 96 h. The gist of the method:
as §1

Active and inactive are the calls of the source. The rule behind the calls is not given here.

For `CCC[C@H]1OC(=O)[C@@H](O)CC/C=C/[C@H](O)[C@@H]1O`, the Activity entry in the data set with Lupinus albus, in the data set on Phaseolus vulgaris, in the data set with Vicia faba, with Cicer arietinum, with Lens culinaris and in the data set with Lathyrus sativus was “Non-toxic” in each case. The Activity result in the data set on Pisum sativum, in the data set with Medicago truncatula and with Pisum fulvum was “Non-toxic” each time. Besides, the outcome in the data set on Sonchus arvensis, in the data set with Chenopodium album and in the data set on Cirsium arvense was inactive.
Regarding `CCC[C@H]1OC(=O)[C@@H](O)CC/C=C/[C@@H](O)[C@@H]1O` (relative stereo) [Pinolide], the Activity result in the data set with Lupinus albus, in the data set on Phaseolus vulgaris, in the data set on Vicia faba, with Cicer arietinum, with Lens culinaris and with Lathyrus sativus was “Non-toxic” each time. Moreover, the Activity entry in the data set on Pisum sativum, in the data set on Medicago truncatula and in the data set on Pisum fulvum was “Non-toxic” in each case. Besides, the result in the data set on Sonchus arvensis, with Chenopodium album and with Cirsium arvense was inactive.
Consider `CCC[C@H]1OC(=O)[C@H](O)CC/C=C/[C@H](O)[C@@H]1O` [HERBARUMIN II], for which the Activity result in the data set on Lupinus albus, in the data set on Phaseolus vulgaris, in the data set on Vicia faba, with Cicer arietinum, in the data set on Lens culinaris and with Lathyrus sativus was “Non-toxic” each time. The Activity entry with Pisum sativum, in the data set on Medicago truncatula and in the data set on Pisum fulvum was “Non-toxic” throughout. The outcome in the data set on Sonchus arvensis, in the data set on Chenopodium album and with Cirsium arvense was inactive.
For the compound `C/C=C/C=C/C(=O)O[C@H]1CC/C=C/[C@H](O)[C@H](O)[C@@H](CCC)OC1=O` [PINOLIDOXIN], the Activity in the data set on Lupinus albus came out at 73.6 mm2; in the data set with Phaseolus vulgaris, 34 mm2; with Vicia faba it was 7.2 mm2; in the data set with Cicer arietinum, 9.1 mm2; in the data set with Lens culinaris, 45.5 mm2; with Sonchus arvensis, 23.6 mm2. For the same compound, the Activity in the data set on Lathyrus sativus amounted to 41.9 mm2; in the data set with Chenopodium album, 47.8 mm2; in the data set on Pisum sativum, 45.5 mm2; with Medicago truncatula, 49.2 mm2; with Cirsium arvense, 25 mm2; with Pisum fulvum, 21.5 mm2.

The values above are taken from ChEMBL document CHEMBL3044908, “Pinolide, a new nonenolide produced by Didymella pinodes , the causal agent of ascochyta blight on Pisum sativum” (J Agric Food Chem, 2012).
